Screening results from PubChem.
Most compounds without a hit are left out; they make up all but 3.7% or so of the library.
KCNK3 inh: human KCNK3 channel inhibition, primary screen; CHO-KCNK3 thallium flux, FluxOR fluorescence; hits give low values; O14649; actives 0.84% (n = 340,000); B-score at 10 µM; AID 602410;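 active = B-score under library mean minus 4 SD, starting fluorescence ratio at most library mean plus 5 SD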;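 note: more negative B-score means stronger inhibition of thallium flux through KCNK3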
KCNQ1 pot: potentiates or activates the human KCNQ1 potassium channel; B-score at 10 µM; CHO-K1 KCNQ1, thallium flux FluxOR fluorescence; hits give high values; AID 2648; actives 0.35% (n = 310,000);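 active = fluorescence ratio B-score, a plate-corrected score, at least three library SD, with initial intensity B-score within 5 SD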
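Medium – assay buffer, equal DMSO in all wells · Material – CHO-K1 cell line with stable KCNQ1 potassium channel expression · Signal – kinetic FluxOR thallium fluorescence, 10-s 1-Hz baseline, 110-s post-stimulus read · Compound – single concentration per compound, DMSO matched to controls · Schedule – 37 °C overnight plating, 90-min dark dye load, 20-min compound pretreatment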
KCNK9 inh: human KCNK9 channel inhibition. actives 1.2% (n = 310,000). Q9NPC2. B-score at 10 µM. HEK293 KCNK9, FluxOR thallium flux fluorescence; hits give low values;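 active = ratio B-score over 3 SD below the library mean, with starting fluorescence within 5 SD of its mean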;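 note: negative B-score means less thallium flux so channel inhibition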
hERG rescue: compounds protecting human hERG from proarrhythmic drug block. Q12809. CHO-hERG, FluxOR thallium flux, dofetilide IC70 present. actives 0.51% (n = 310,000). AID 1511. activation (rescue from dofetilide block), less the hit threshold, % at 10 µM;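 active = activation above the mean of controls blocked by dofetilide plus 5 SD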;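 note: thallium influx through hERG after potassium depolarization seen as dye fluorescence rise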
Target sequence (Q12809 whole entry, looked up): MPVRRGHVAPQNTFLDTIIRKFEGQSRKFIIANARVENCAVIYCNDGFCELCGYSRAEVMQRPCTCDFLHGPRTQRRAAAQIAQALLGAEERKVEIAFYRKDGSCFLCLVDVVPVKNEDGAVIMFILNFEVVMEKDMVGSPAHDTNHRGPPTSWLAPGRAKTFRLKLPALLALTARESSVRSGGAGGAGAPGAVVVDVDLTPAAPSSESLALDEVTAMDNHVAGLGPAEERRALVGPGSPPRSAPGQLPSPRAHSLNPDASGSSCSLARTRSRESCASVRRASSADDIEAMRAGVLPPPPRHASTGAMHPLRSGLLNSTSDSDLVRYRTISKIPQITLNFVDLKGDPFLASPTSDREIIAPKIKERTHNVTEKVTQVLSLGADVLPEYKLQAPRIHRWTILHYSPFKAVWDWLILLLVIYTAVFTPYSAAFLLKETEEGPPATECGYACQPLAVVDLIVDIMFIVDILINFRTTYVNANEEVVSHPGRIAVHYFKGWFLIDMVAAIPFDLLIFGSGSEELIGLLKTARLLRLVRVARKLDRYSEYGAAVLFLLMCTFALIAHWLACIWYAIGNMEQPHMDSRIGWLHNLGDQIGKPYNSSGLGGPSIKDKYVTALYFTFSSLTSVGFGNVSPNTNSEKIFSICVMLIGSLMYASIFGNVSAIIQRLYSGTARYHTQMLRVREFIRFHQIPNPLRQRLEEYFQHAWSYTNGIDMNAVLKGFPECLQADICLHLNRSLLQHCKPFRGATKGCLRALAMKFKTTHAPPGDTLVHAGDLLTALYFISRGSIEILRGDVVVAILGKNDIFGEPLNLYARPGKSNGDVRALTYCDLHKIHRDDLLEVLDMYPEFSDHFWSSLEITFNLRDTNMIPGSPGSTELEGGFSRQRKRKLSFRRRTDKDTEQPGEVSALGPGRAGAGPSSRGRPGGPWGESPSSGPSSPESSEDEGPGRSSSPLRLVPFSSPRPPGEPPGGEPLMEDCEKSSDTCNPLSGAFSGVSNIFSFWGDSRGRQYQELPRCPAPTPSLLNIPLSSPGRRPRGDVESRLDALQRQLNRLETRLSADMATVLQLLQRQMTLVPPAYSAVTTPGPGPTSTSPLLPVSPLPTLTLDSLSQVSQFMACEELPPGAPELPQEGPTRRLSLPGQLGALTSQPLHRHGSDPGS
KCNQ1 inh: human KCNQ1 channel inhibition | P51787 | CHO-K1 KCNQ1, FluxOR thallium flux fluorescence; hits give high values | B-score at 10 µM | actives 1.3% (n = 310,000);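 active = compounds whose thallium flux B-score, printed positive for inhibition, exceeds three library SD while starting fluorescence stays within three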;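 note: channel opened by potassium depolarization with thallium stimulus after 20 min compound exposure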
Kir21 inh: Kir2.1 (mouse) channel inhibition; HEK293-Kir2.1, FluxOR thallium flux fluorescence; hits give low values; P35561; B-score at 10 µM; AID 1672; actives 0.85% (n = 310,000);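 active = fluorescence ratio B-score at or below minus 3 SD of library scores, with starting-brightness B-score within 2 SD, cut at about -4.2 in these data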;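 note: channel flux triggered by added potassium and thallium sulfate stimulus; B-score of peak minus minimum fluorescence over baseline after thallium stimulus; more negative B-score means stronger Kir2.1 block with less thallium influx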
KCNK9 inh conf: human KCNK9 inhibitor confirmation. shares compounds with KCNK9 inh. HEK293 KCNK9 cells, FluxOR thallium flux fluorescence. inhibition, % at 10 µM. actives 43% (n = 4,900);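 active = thallium signal inhibited by more than 5 SD of the compound-free buffer control wells, on both duplicate plates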
Kir2-1 spec: selectivity of KCNK9 modulators against mouse Kir2.1 | shares compounds with KCNK9 inh | Kir2.1 cells, FluxOR thallium flux fluorescence | inhibition, % at 10 µM | actives 4% (n = 4,900) | AID 492993;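 active = thallium signal drop more than 5 SD beyond the mean of the no-compound control wells, seen in both duplicate plates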;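 note: signal is fluorescence rise after thallium addition divided by baseline fluorescence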
KCNK9 uninduced: non-induced cell nonspecific activity of KCNK9 modulators | shares compounds with KCNK9 inh | non-induced KCNK9-HEK293, FluxOR thallium flux | inhibition, % at 10 µM | actives 40% (n = 4,900) | AID 492997;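 active = thallium signal drop beyond 5 SD of the untreated control mean, on both duplicate plates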
Numbers stand for hits; . = inactive; / = no result shown.

SMILES	KCNK3 inh	KCNQ1 pot	KCNK9 inh	hERG rescue	KCNQ1 inh	Kir21 inh	KCNK9 inh conf	Kir2-1 spec	KCNK9 uninduced
COc1ccc2[nH]c(C)c(CCN(Cc3cccs3)C(=S)Nc3ccc(F)cc3)c2c1	-17	.	-12	.	6	.	42%	.	27%
CCC(C)[C@H](NC(=O)[C@@H]1CSC2c3ccccc3C(=O)N21)C(=O)NCc1ccco1 (stereo not given in full)	.	.	.	.	.	.	/	/	/
CCc1ccc(S(=O)(=O)c2nnn3c2nc(N2CCOCC2)c2ccccc23)cc1	.	.	.	.	.	.	/	/	/
CCCCC(=O)Nc1cccc(-c2nc3ncccc3o2)c1	.	.	-11	.	.	.	34%	.	.
Cc1cc(C(=O)NCC(=O)OC(C(=O)Nc2cc(C(F)(F)F)ccc2Cl)c2ccccc2)ccc1[N+](=O)[O-] (stereo not given)	-9.5	.	-20	.	.	.	62%	.	32%
CC(C)c1ccc(OCc2ccc(C(=O)N3CCN(c4ccccn4)CC3)cc2)cc1	.	.	.	.	6	.	.	.	.
Cc1ccc(C)c(OCCCCN2CCNCC2)c1C	.	.	.	.	.	.	/	/	/
O=C(c1cccs1)C1CCCN(Cc2nc(Cc3ccccc3F)no2)C1 (stereo not given)	.	.	.	.	.	.	.	.	.
CCn1nc(C(=O)Nc2cccc(C(F)(F)F)c2)c(Cl)c1Cl	.	.	-8.9	.	.	.	46%	.	28%
CSCc1ccc(C(=O)N2CCCC(Nc3ccc4c(c3)OCCO4)C2)o1 (stereo not given)	.	.	.	.	.	.	.	.	.
CCOc1ccc(C(=O)OCCN(CC)CC)cc1	.	.	.	.	.	.	/	/	/
COc1ccc(OC)c(NC(=O)c2cnc(Nc3ccccc3OC)c3ccccc23)c1	.	.	.	.	.	.	/	/	/
CCOC(=O)Cc1c(C)nc2c(-c3ccccc3OC)c(C)nn2c1C	.	.	.	.	.	.	.	.	.
CCOc1ccc(/C(O)=C2/C(=O)C(=O)N(c3ccccn3)C2c2ccc(F)cc2)c(C)c1 (stereo not given)	.	.	.	.	.	.	/	/	/
CCOc1ccccc1NC(=O)c1cc(CC(C)C)oc1C	.	.	-18	.	.	.	62%	.	43%
Cc1ccc(S(=O)(=O)N2CCN(C(=O)CSc3ncc(C(F)(F)F)cc3Cl)CC2)cc1	.	.	.	.	.	.	.	.	.
Cc1nc(C)c(-c2ccc(SCc3ccc(Cl)cc3)nn2)s1	.	.	.	.	.	.	.	.	.
Cc1ccc(-c2cccc(C(=O)NCCc3ccccc3)n2)c2ccccc12	.	.	-17	.	.	.	76%	.	32%
COc1ccc(-c2c([C@H]3[C@@H]4C=CCC[C@@]4(C)C(=O)N3Cc3ccccc3)ccc3ccccc23)cc1OC	.	.	.	.	.	.	.	.	.
Cn1cc(/C=N/n2cnc3scc(-c4ccc(Cl)cc4)c3c2=O)c2ccccc21	.	.	.	.	.	.	.	.	.
COc1ccc(NC(=O)CN2CCN(CC(=O)Nc3cc(OC)cc(OC)c3)CC2)cc1	.	/	/	/	/	/	/	/	/
CCOc1ccccc1NC(=O)c1cccc(NC(=O)C(C)C)c1	.	.	.	.	.	.	/	/	/
COCCn1c(SCC(=O)NNC(=O)c2ccccc2)nc2ccccc21	.	/	/	/	/	/	/	/	/
COc1ccc(-c2ccc([C@H]3[C@@H]4C=CCC[C@@]4(C)C(=O)N3Cc3ccccc3)c(F)c2)cc1OC	.	.	.	.	.	.	/	/	/
CCC(C)n1c(C)cc(=O)n1C(C)CC (stereo not given)	.	/	/	/	/	/	/	/	/
SMILES	KCNK3 inh	KCNQ1 pot	KCNK9 inh	hERG rescue	KCNQ1 inh	Kir21 inh	KCNK9 inh conf	Kir2-1 spec	KCNK9 uninduced
CCC1=C(c2ccc(C)cc2)S(=O)(=O)N=C1N1CCC(C(=O)NCCCN2CCCCC2)CC1	.	.	.	.	.	.	/	/	/
O=C(/C=C/c1ccccc1Cl)N(Cc1ccc(Cl)cc1)C1CCS(=O)(=O)C1 (stereo not given)	.	.	-8.2	.	.	.	55%	.	36%
C[C@]12CCC(O)CC1CCC1C2CC[C@]2(C)C(c3cc(C(F)(F)F)n[nH]3)CCC12 (stereo not given in full)	.	.	-13	.	.	.	33%	.	63%
Cc1noc(C)c1CSCC(=O)N(C)CC(=O)Nc1ccc(Cl)c(C(F)(F)F)c1	.	.	-10	.	.	.	52%	.	24%
O=C1CC2(CCCCC2)Oc2ccc(F)cc21	.	.	.	.	.	.	/	/	/
COCCN(C(=O)COC(=O)/C=C/c1cccc(C(F)(F)F)c1)c1c(N)n(CC(C)C)c(=O)[nH]c1=O	.	/	/	/	/	/	/	/	/
COc1ccc(NC(=O)CN2C(=O)NC(CC(C)C)C2=O)cc1S(=O)(=O)N1CCOCC1 (stereo not given)	.	/	/	/	/	/	/	/	/
COc1ccc(-c2nc3ccccc3nc2-c2ccccc2)cc1	.	.	.	.	.	.	/	/	/
O=C(Nc1ccncc1)c1c(F)c(F)c(F)c(F)c1F	.	.	-11	.	.	.	36%	.	28%
Cc1ccc(S(=O)(=O)N2c3ccccc3OCC2C(C)(C)C)cc1 (stereo not given)	.	.	.	.	.	.	/	/	/
COc1cc(NC(=O)c2cccs2)c(OC)cc1NC(=O)CCC(=O)Nc1ccc(C)cc1	.	.	.	.	.	.	/	/	/
CC(C)N(Cc1ccccc1)C(=O)COc1ccccc1	.	.	.	.	.	.	/	/	/
Cc1ccc(NC(=O)CSCC(=O)NNC(=O)c2ccoc2C)cc1	.	.	.	.	.	.	/	/	/
CCS(=O)(=O)N1CCN(c2ncnc3sc(C)c(C)c23)CC1	.	.	.	.	.	.	/	/	/
C/C=C(\C)C(=O)OC1c2c(ccc3ccc(=O)oc23)OC(C)(C)C1OC(C)=O (stereo not given)	.	.	.	.	.	.	/	/	/
O=C(OCC(=O)N1CCN(c2ccccc2)CC1)c1cccc(Cl)c1	.	.	.	.	.	.	/	/	/
CN(CC(=O)O)S(=O)(=O)c1ccc2c(c1)NC(=O)CC(=O)N2	.	.	.	.	.	.	/	/	/
CCOc1ccc2[nH]c3c(NCCOC)ncnc3c2c1	.	.	.	.	.	.	/	/	/
CCN(CC)CCN1c2ccccc2Sc2ccc3ccccc3c21	.	.	.	.	.	.	/	/	/
CCn1cc(Br)c(C(=O)Nc2cccc(Cl)c2)n1	.	.	-12	.	.	.	63%	.	33%
